The values that follow come from the array DNA melting data of Ke et al. (doi:10.1101/2024.01.08.574731).

Data set [1] is described as follows: folding enthalpy; higher = less favourable; fluorescence melt of hairpins on a sequencing array, two-state fit. The note with it: sodium 0.088 M. The gist of the method: (§1)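 Library hairpins on a sequenced MiSeq flow cell carried annealed Cy3 and quencher oligos, and their Cy3 fluorescence was imaged in 50 mM Na-HEPES pH 8.0 with 25 mM NaCl, in 2.5 °C steps up to 60 °C. Signals were normalised to Cy3 before quenching and to control constructs. Melting temperature and folding enthalpy were obtained from bootstrapped two-state fits, combined by inverse-variance weighting across four replicates, and the fitted temperatures were then raised by 9.35 °C to match UV melts.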

A short description of data set [2]: melting temperature; fluorescence melt of hairpins on a sequencing array, two-state fit, raised by 9.35 °C to match UV melts. The note with it: sodium 0.088 M. The gist of the method:
as §1

For the sequence TGGTTGAAAAACCA (((((....))))), the folding enthalpy in data set [1] is -15.1 kcal/mol. The Tm in data set [2] stood at 47 °C.
Turning to GTGCGTCCGAAAGGACAC (((..(((....)))))), the folding enthalpy in data set [1] is -9.8 kcal/mol. For the same sequence, in data set [2], the Tm was 60.4 °C.
GGTAAGGGAAACCTTGCC ((.((((....)))).)): in data set [1], the folding enthalpy is -29.6 kcal/mol. In data set [2], the Tm amounted to 48.3 °C.
As to GGAAAACGAAAGTTTCC (((.(((....)))))), the folding enthalpy in data set [1] was -21.7 kcal/mol. For the same sequence, the Tm in data set [2] was 44.1 °C.
GCTCAGCGAAAGCCGTGC ((.(.((....)).).)): in data set [1], the folding enthalpy is -12.3 kcal/mol. The Tm in data set [2] came to 42.4 °C.
On to GATCTGATTCCAGATC ((((((....)))))), for which the folding enthalpy in data set [1] is -34 kcal/mol. Besides, in data set [2], the Tm was 48.5 °C.
With GATCGTAAATACGATC ((((((....)))))), the folding enthalpy in data set [1] was -38.9 kcal/mol. The Tm in data set [2] was determined as 53 °C.
GTCTCCGAAAGGAGAGAC ((((((....)))..))): the folding enthalpy in data set [1] is -11.4 kcal/mol. For the same sequence, the Tm in data set [2] came to 48 °C.
The corresponding values for GATCTTGTGAAAGATC ((((((....)))))) are -37.3 kcal/mol and 51.2 °C.
As for GATCAAATGTTTGATC ((((((....)))))), in data set [1], the folding enthalpy is -34.6 kcal/mol. The Tm in data set [2] is 45.1 °C.
Consider AGTGGGAAACCACT (((((....))))), for which, in data set [1], the folding enthalpy is -19.5 kcal/mol. In addition, the Tm in data set [2] is 49.8 °C.
As to GCGTCGCGAAAGCGTAGC ((..(((....)))..)), the folding enthalpy in data set [1] is -20.8 kcal/mol. In data set [2], the Tm stood at 58.6 °C.
Take GACCACGAAAGTGAGTC ((((((....))).))): the folding enthalpy in data set [1] is -30.5 kcal/mol. Moreover, in data set [2], the Tm turned out to be 52.2 °C.
The matching figures for GCGAACTATCGC ((((....)))): -20.6 kcal/mol and 45.4 °C.
For GGAGTCTCGAAAGAGTCC (((..(((....)))))), the folding enthalpy in data set [1] is -20.1 kcal/mol. The Tm in data set [2] worked out at 41.7 °C.
The matching figures for GGACGACGAAAGTCTCC (((.(((....)))))): -27.1 kcal/mol and 47 °C.
As to GAGGACGAAAGTCTTCTC ((((((....)))..))), in data set [1], the folding enthalpy was -23 kcal/mol. In addition, in data set [2], the Tm came to 48 °C.
With GACATAGGAAACCATGTC (((((.(....).))))), in data set [1], the folding enthalpy was -29.1 kcal/mol. Also, the Tm in data set [2] came to 37.5 °C.
With GACCCCCGAAAGGGTGTC (((.(((....))).))), the folding enthalpy in data set [1] is -25 kcal/mol. For the same sequence, the Tm in data set [2] was 51.8 °C.
As to GTGGCAGGAAACCGCCAC (((((.(....).))))), the folding enthalpy in data set [1] was -46.8 kcal/mol. For the same sequence, the Tm in data set [2] came out at 55.9 °C.
Take GATCGCTGAGCGATC ((((((...)))))): the folding enthalpy in data set [1] is -31 kcal/mol. In data set [2], the Tm stood at 69 °C.
Regarding GATCCAGCTATGGATC ((((((....)))))), the folding enthalpy in data set [1] was -33.5 kcal/mol. In addition, the Tm in data set [2] was found to be 58.8 °C.
Regarding GAAGCCCGAAAGGGGTTC (((.(((....))).))), the folding enthalpy in data set [1] is -36.8 kcal/mol. Also, in data set [2], the Tm was determined as 67.7 °C.
As to GATCCTCCCCAGGATC ((((((....)))))), in data set [1], the folding enthalpy is -43.7 kcal/mol. Also, the Tm in data set [2] stood at 50.4 °C.
In the case of GTAAATCGAAAGATATAC (((.(((....))).))), the folding enthalpy in data set [1] was -12.1 kcal/mol. Moreover, in data set [2], the Tm was 29.7 °C.
The matching figures for GAAGCCCGAAAGGGTTC (((.(((....)))))): -16 kcal/mol and 47.7 °C.
Turning to CGTCCGGAAACGGTACG ((((((....))).))), in data set [1], the folding enthalpy is -25.7 kcal/mol. Also, in data set [2], the Tm amounted to 48.1 °C.
On to GCGCAGCGAAAGCAGGGC ((.(.((....)).).)), for which, in data set [1], the folding enthalpy is -10.2 kcal/mol. Also, in data set [2], the Tm worked out at 51.2 °C.
The corresponding values for GAGGGGCCGAAAGGCCTC (((..(((....)))))) are -7.41 kcal/mol and 46.4 °C.
In the case of GGTAGTGGAAACGCTACC (((((.(....).))))), the folding enthalpy in data set [1] is -34.9 kcal/mol. Besides, the Tm in data set [2] was found to be 51.7 °C.
GGCCAGACGAAAGTCGCC (((..(((....)))))): in data set [1], the folding enthalpy is -13.3 kcal/mol. In addition, the Tm in data set [2] came out at 54.1 °C.
Consider GCATACGGAAACGTGTGC (((.(((....))).))), for which the folding enthalpy in data set [1] was -50.6 kcal/mol. Further, the Tm in data set [2] amounted to 55 °C.
The corresponding values for GATGACCGAAAGGTAATC (((.(((....))).))) are -23.4 kcal/mol and 47.1 °C.
As for GCTCCGCGAAAGCCGCGC ((.(.((....)).).)), the folding enthalpy in data set [1] is -11.8 kcal/mol. Moreover, the Tm in data set [2] came out at 36.2 °C.
On to GTAGACGAAAGTCGCTAC ((((((....)))..))), for which the folding enthalpy in data set [1] was -10.8 kcal/mol. The Tm in data set [2] worked out at 40.5 °C.
As for GGGTGTCGAAAGACCCC (((.(((....)))))), the folding enthalpy in data set [1] was -35.6 kcal/mol. In addition, in data set [2], the Tm is 56.4 °C.
With GAATGCGAAAGCAGATTC ((((((....)))..))), the folding enthalpy in data set [1] is -15.6 kcal/mol. For the same sequence, the Tm in data set [2] was determined as 43.2 °C.
